Compound activity as filed in PubChem.
PME-1 inh – PME-1 (human) inhibition. Q9Y570. recombinant PME-1, FP-Rh probe fluorescence polarization. inhibition, % at 5.9 µM. actives 0.53% (n = 320,000);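 active means inhibition above the campaign mean of all compounds plus 3 SD, cut at about 26% in these data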;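 further: competitive labeling of PME-1 active site by serine hydrolase directed probe; 0% = PME-1 with DMSO and 100% = wells lacking PME-1 enzyme; inhibitors block probe labeling so polarization falls and inhibition rises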
PRMT1 inh – PRMT1 (human) inhibition, primary screen; Q99873; recombinant PRMT1, activity-based probe fluorescence polarization; inhibition, % at 2.79 µM; actives 1.3% (n = 370,000); AID 652257;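 active means inhibition above about 21% made by adding two undisclosed values, limit read from the data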
Target sequence (Q99873 whole entry, looked up): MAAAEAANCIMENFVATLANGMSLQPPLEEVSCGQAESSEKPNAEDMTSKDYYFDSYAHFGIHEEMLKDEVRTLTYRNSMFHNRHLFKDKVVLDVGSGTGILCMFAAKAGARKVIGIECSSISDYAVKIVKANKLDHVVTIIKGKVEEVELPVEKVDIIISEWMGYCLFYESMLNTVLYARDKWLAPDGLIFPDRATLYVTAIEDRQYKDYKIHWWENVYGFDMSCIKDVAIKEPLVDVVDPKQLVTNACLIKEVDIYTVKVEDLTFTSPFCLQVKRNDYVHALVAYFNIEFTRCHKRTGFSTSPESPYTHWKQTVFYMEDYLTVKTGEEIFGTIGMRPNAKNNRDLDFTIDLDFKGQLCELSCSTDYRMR
PAD4 inh – PAD4 (human) enzyme inhibition | Q9UM07 | recombinant PAD4, RCA probe fluorescence polarization | inhibition, % at 6.36 µM | actives 0.41% (n = 330,000) | AID 485272;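 active means percent inhibition above a cutoff equal to the mean of all tested compounds plus 3 SD, cut at about 15% in these data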;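 further: 0% = PAD4 with RCA probe and DMSO and 100% = probe without PAD4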
RBBP9 inh – human RBBP9 hydrolase inhibition. O75884. recombinant RBBP9, FP-Rh probe fluorescence polarization. inhibition, % at 7.94 µM. actives 0.2% (n = 220,000). AID 1515;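 active means inhibition above the campaign mean of all tested compounds plus 3 SD, cut at about 14% in these data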;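 further: plate controls were DMSO wells with RBBP9 for no effect and wells lacking RBBP9 protein for full effect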
Target sequence (O75884 whole entry, looked up): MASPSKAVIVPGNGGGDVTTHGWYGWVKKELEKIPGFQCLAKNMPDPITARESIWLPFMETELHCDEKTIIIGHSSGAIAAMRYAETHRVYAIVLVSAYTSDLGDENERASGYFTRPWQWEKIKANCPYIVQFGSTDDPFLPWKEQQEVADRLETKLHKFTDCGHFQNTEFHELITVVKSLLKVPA
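Test system: recombinant human RBBP9; Timing: 30 min then 45 min, 25 °C; Detection: fluorescence polarization; Control set: RBBP9 with DMSO as uninhibited control, no-protein wells as full inhibition; Compound dosing: one concentration, 7.94 µM nominal, 0.794% DMSO; Probe or stimulus: FP-Rh activity-based probe, 375 nM before mixing.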
Fam108B inh – Fam108B inhibition, counter-screen for RBBP9 inhibitors | recombinant Fam108B, FP-Rh probe fluorescence polarization | inhibition, % at 9.51 µM | actives 0.33% (n = 300,000) | AID 1947;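 active means inhibition above the screen mean inhibition plus 3 SD, computed separately per campaign, cut at about 18% in these data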;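 further: inhibitors lower polarization as less probe binds the enzyme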
GSTO1 counter – counter-screen for RBBP9 inhibitors: inhibitors of human GSTO1 | P78417 | recombinant GSTO1, activity-based probe fluorescence polarization | inhibition, % at 5.96 µM | actives 1.1% (n = 300,000);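 active means inhibition above the campaign mean inhibition plus 3 SD, cut at about 35% in these data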;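 further: 0% = GSTO1-1 with DMSO and 100% = wells lacking GSTO1-1 enzyme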
PRMT1 confirm – confirmation of human PRMT1 inhibitors. shares compounds with PRMT1 inh. recombinant His-PRMT1, activity-based probe fluorescence polarization. actives 42% (n = 3,300). inhibition, % at 2.79 µM. AID 687036;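 active means mean inhibition across replicates above the hit cutoff derived for the earlier primary screen, cut at about 22% in these data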
Starred values were filed as active, the others as inactive; nt = no result given. Shown are actives, neighbours in structure and some others; about 2.3% of the full set was active somewhere.

SMILES | PME-1 inh | PRMT1 inh | PAD4 inh | RBBP9 inh | Fam108B inh | GSTO1 counter | PRMT1 confirm
O=[N+]([O-])c1cccc(C(=S)N2CCN(c3ccccc3F)CC2)c1 | 3 | 9 | -5 | 2 | 1 | 0 | nt
Cc1cc(C)cc(N2C(=O)CC(Sc3ccccc3C(=O)O)C2=O)c1 (stereo not drawn) | -2 | 49* | 5 | -3 | 3 | 6 | 18
O=C(CSC1=NCCN1)Nc1cccc(C(F)(F)F)c1 | 3 | 52* | 7 | 0 | 0 | -27 | 35*
COc1ccccc1-c1noc(-c2cc(OC)c(OC)c(OC)c2)n1 | -6 | 1 | -4 | -3 | 0 | -7 | nt
O=C1CCCCCCC1Sc1ccccc1[N+](=O)[O-] (stereo not drawn) | -2 | 30* | 4 | -10 | 3 | -3 | 9
OCCn1c(Cl)nc2ccccc21 | 0 | 0 | 1 | -2 | 1 | -6 | nt
Cc1c(C(=O)N(Cc2ccccc2Cl)C2CCS(=O)(=O)C2)oc2ccccc12 (stereo not drawn) | 3 | -5 | 3 | nt | -3 | 4 | nt
O=C1C(Cl)=C(Nc2ccccc2O)C(=O)N1CCc1ccccc1 | 0 | 30* | -13 | 2 | -6 | 20 | 54*
COCCNc1nc(Cl)c(C#N)s1 | -3 | 0 | 4 | -4 | 2 | 0 | nt
Cc1ccc(N2C(=O)c3cccc4c(N)ccc(c34)C2=O)c2cccnc12 | -33 | 94* | -21 | -6 | -23 | -21 | 119*
COc1ccc(OCCN2CCN(C(=O)c3ccc(OC)cc3)CC2)cc1 | -6 | 2 | -6 | nt | 1 | -3 | nt
COCc1nnc(NC(=O)c2ccccc2Oc2ccccc2)s1 | -1 | -2 | -4 | 1 | 2 | -4 | nt
CC1CCCCC1NC(=O)COC(=O)c1c2c(nc3ccccc13)/C(=C\c1ccco1)CC2 (stereo not drawn) | nt | 14 | nt | nt | nt | nt | nt
CCCOc1ccc(CNC(=O)c2ccc3c(c2)N(CC)CCS3)cc1 | 1 | 28* | 5 | nt | 1 | 5 | 5
CCN(C(=O)CSc1nnc(-c2ccc(OC)cc2)n1N)c1c(N)n(Cc2ccccc2)c(=O)[nH]c1=O | nt | 36* | nt | nt | nt | nt | 28*
COc1ccc(C(=O)NCC23C=CC(O2)C2C(=O)N(Cc4ccccc4)C(=O)C23)cc1 (stereo not drawn) | 7 | 54* | 3 | -7 | -1 | -2 | 7
COCC(C)n1c(SCc2cc(C(=O)OC)c(C)o2)nc2ccccc2c1=O (stereo not drawn) | -1 | -3 | -4 | 1 | 3 | -5 | nt
Cc1ccc(/C=C/C(=O)N2CCN(c3ncccn3)CC2)o1 | -5 | 50* | 1 | -10 | -1 | 1 | 36*
Cc1cc(NC(=O)CN2CCN(c3ccc(O)cc3)CC2)no1 | -3 | 42* | 6 | 4 | 0 | 20 | 4
N#Cc1ccccc1S(=O)(=O)N1CCN(c2nc(-c3cccs3)nc3ccccc23)CC1 | nt | -2 | nt | nt | nt | nt | nt
N#C/C(=C/c1cc(Cl)c(O)c(Cl)c1)C(=O)N1CCCCC1 | 2 | -1 | 2 | nt | -3 | 12 | nt
Cc1ccc(SC(CC(=O)c2ccc(F)cc2)C(=O)O)cc1 (stereo not drawn) | 4 | 82* | 3 | nt | 1 | -3 | 79*
C/C(=N\NC(=O)c1c(Br)c(C)nn1C)c1cccc(NC(=O)c2ccccc2C)c1 | -5 | 2 | -1 | -6 | -4 | -4 | nt
O=C(NCc1cccnc1)c1ccc2c(c1)N(Cc1ccccc1)CCS2 | 3 | 29* | -2 | -3 | -2 | 4 | 7
CCn1cc(C(=O)N2CCn3c(nc4ccccc43)C2)c(=O)c2ccc(C)nc21 | 7 | 31* | -1 | -9 | 1 | 4 | 3
SMILES | PME-1 inh | PRMT1 inh | PAD4 inh | RBBP9 inh | Fam108B inh | GSTO1 counter | PRMT1 confirm
CC(=O)OCn1ncc(N2CCOCC2)c(Br)c1=O | 0 | -4 | 2 | nt | -6 | 3 | nt
COc1cccc(NC(=O)CSc2ccc(-c3ccco3)nn2)c1 | -1 | 42* | -5 | nt | -5 | 0 | 4
CCOC(=O)c1ccc(NC(=O)c2c(NC(=O)CCC(=O)O)sc3c2CCCCC3)cc1 | -4 | 44* | -11 | -7 | -5 | 5 | 5
CC(C)=C1C2C=CC1C1C(=O)N(c3ccc4c(c3)OCO4)C(=O)C21 (stereo not drawn) | 3 | 73* | -5 | -6 | -2 | 3 | 5
c1coc(-c2nnc3sc(Cc4cccs4)nn23)c1 | -3 | 64* | -8 | -10 | 0 | 6 | 5
Cc1cscc1-c1ccc(C(=O)Nc2c(C)cccc2C)o1 | nt | 10 | nt | nt | nt | nt | nt
CC(C)(C)n1nnnc1C(c1cccnc1)N1CCN(c2ccccc2F)CC1 (stereo not drawn) | -2 | 0 | -8 | -3 | -2 | 7 | nt
Cc1cc2cc(C(c3nnnn3Cc3ccco3)N3CCCCC3)c(=O)[nH]c2cc1C (stereo not drawn) | -2 | 30* | 0 | 4 | -4 | 2 | 8
Cc1ccc(N2C(=O)CC(Sc3ccccc3C(=O)O)C2=O)c([N+](=O)[O-])c1 (stereo not drawn) | 3 | 63* | 12 | -5 | 2 | 8 | 65*
COc1cc(NC(=O)CSc2nc3cc(C)ccc3cc2C)c(C(=O)O)cc1OC | 1 | 2 | -1 | -5 | -1 | -7 | nt
COc1c(/C=N/NC(=O)c2ccncc2)c(CCN(C)C(C)=O)cc2c1OCO2 | 1 | 2 | 0 | -7 | -1 | -2 | nt
COc1cc(C(=O)CCN2CCC(c3ccccc3)C2)cc(OC)c1OC (stereo not drawn) | -4 | 32* | -2 | -4 | -5 | 1 | 16
CCCN(CCC)CCCNC(=O)C(NS(=O)(=O)c1ccc2c(c1)CCC(=O)N2)c1ccccc1 (stereo not drawn) | -2 | 2 | 3 | -6 | 4 | 6 | nt
O=C1NC(Cc2ccccc2)C(=O)N1Cc1ccccc1 (stereo not drawn) | nt | 2 | nt | nt | nt | nt | nt
O=C(CNS(=O)(=O)c1ccccc1)OCC(=O)c1ccc([N+](=O)[O-])cc1 | 1 | 80* | -3 | -7 | -3 | 21 | 42*
O=C(O)CSc1c(O)c2ccccc2[nH]c1=O | -1 | 2 | -5 | -5 | 2 | 7 | nt
O=c1[nH]c(CN2CCN(c3ccc([N+](=O)[O-])cc3)CC2)nc2ccsc12 | -24 | -2 | -6 | -5 | 3 | -2 | nt
C=CCn1c(=S)[nH]c2scc(-c3ccc(C)o3)c2c1=O | 1 | 28* | -8 | -20 | 2 | -5 | 16
COc1cccc(/C=C2\Sc3ccc(C(=O)NCc4cccnc4)cc3N(C)C2=O)c1 | 3 | 18 | -1 | -9 | 2 | -9 | nt
CCN(Cc1ccccc1)S(=O)(=O)CCNC(=O)c1ccccc1 | 1 | 33* | 2 | nt | -3 | -2 | 1
